ChEMBL document CHEMBL3525931, “Stereoselective interaction of pantoprazole with ABCG2. II. In vitro flux analysis” (Drug Metab Dispos, 2012)

Biological target: T1, Broad substrate specificity ATP-binding cassette transporter ABCG2 (Homo sapiens, UniProt Q9UNQ0)
T1 sequence (Q9UNQ0 whole entry): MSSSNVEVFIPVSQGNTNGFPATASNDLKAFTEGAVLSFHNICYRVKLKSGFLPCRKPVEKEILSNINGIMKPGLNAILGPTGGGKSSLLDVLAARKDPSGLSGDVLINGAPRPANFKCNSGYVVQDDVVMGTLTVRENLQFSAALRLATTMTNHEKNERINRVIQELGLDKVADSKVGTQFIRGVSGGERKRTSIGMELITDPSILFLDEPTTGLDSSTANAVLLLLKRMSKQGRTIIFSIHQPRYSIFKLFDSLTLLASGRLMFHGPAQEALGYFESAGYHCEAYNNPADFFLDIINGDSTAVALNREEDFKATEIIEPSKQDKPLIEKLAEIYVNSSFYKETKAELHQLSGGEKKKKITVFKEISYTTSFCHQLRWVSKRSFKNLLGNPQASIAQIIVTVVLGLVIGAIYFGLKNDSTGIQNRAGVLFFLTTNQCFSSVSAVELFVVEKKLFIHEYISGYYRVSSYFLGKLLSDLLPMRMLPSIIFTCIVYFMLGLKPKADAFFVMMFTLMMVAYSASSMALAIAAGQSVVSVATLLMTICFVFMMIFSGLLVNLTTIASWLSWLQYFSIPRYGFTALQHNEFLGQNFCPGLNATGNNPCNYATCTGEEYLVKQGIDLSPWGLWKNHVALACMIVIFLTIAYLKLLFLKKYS
Test: Maximum drug transport rate in MDCK2 cells expressing human ABCG2 assessed as ABCG2-mediated transport by HPLC method
Format: ADME, cell-based
Conditions: mdck-ii
Method in brief: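 Kinetics came from the same Transwell bidirectional flux runs in rat Abcg2- or human ABCG2-MDCKII, with donor 3–200 μM single isomer. Cellular concentrations were predicted from a three-compartment model using PS_D from mock cells and PS_PC from mannitol. Apparent apical efflux permeability was fitted against predicted cellular concentration by saturable kinetics to give K_M and T_max.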

Row | Drug transport [nmol/hr.cm2] | Structure (SMILES)
1 | 3.29 | COc1ccnc(C[S@+]([O-])c2nc3cc(OC(F)F)ccc3[nH]2)c1OC
2 | 10.2 | COc1ccnc(C[S@@+]([O-])c2nc3cc(OC(F)F)ccc3[nH]2)c1OC
